Results taken from PMC4210126 (ACS Chemical Neuroscience, 2014).

Key:
Measurement of LogD = format: physicochemical; details: n-octanol/sodium phosphate buffer, pH 7.4
Summary of the method: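 Partition of each carbon-11-labelled test compound between n-octanol and sodium phosphate buffer (pH 7.4), run at room temperature. Radioactivity distribution between the phases gives logD.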

human HAB TSPO = human HAB TSPO (Homo sapiens, UniProt P30536); format: binding; details: pKi – logD for human cerebellum HAB
human HAB TSPO, sequence (P30536 whole entry): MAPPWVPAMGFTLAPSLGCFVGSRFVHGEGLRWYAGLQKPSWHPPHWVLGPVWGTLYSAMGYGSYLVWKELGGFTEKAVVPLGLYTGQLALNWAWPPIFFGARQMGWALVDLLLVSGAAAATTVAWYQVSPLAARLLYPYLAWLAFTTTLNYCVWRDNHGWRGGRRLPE

CCC(C)N(C)C(=O)c1cc2ccccc2c(-c2ccccc2Cl)n1 (centres unmarked) [Ligand 1]
logD (Measurement of LogD): 3.97 ± 0.18 | LipE (human HAB TSPO): 4.37
